Experimental data: ChEMBL document CHEMBL2375228, “4-Bromo-2-(piperidin-1-yl)thiazol-5-yl-phenyl methanone (12b) inhibits Na+/K(+)-ATPase and Ras oncogene activity in cancer cells” (Eur J Med Chem, 2013)

What was measured:
[1] = Cytotoxicity against human Hs683 cells after 72 hrs by MTT assay; assay type: functional, cell-based; settings: Hs 683, 72 h
Outline: (§1)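 Cells grown in RPMI with 10% heat-inactivated fetal calf serum and exposed to compound for 72 h. Overall growth read by MTT colorimetric assay; IC50 derived from it. Six replicates per condition.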

PC-3 [2] = assay: Cytotoxicity against human PC3 cells after 72 hrs by MTT assay; assay type: functional, cell-based; settings: PC-3, 72 h; outline: as §1
[3] = Cytotoxicity against human U373 cells after 72 hrs by MTT assay; assay type: functional, cell-based, U-373MG ATCC; settings: U373 MG; outline: as §1
MCF7 [4] = assay: Cytotoxicity against human MCF7 cells after 72 hrs by MTT assay; assay type: functional, cell-based; settings: MCF7, 72 h; outline: as §1
A549 [5] = assay: Cytotoxicity against human A549 cells after 72 hrs by MTT assay; assay type: functional, cell-based; settings: A549, 72 h; outline: as §1
SK-MEL-28 [6] = assay: Cytotoxicity against human SK-MEL-28 cells after 72 hrs by MTT assay; assay type: functional, cell-based; settings: SK-MEL-28, 72 h; outline: as §1
SK-MEL-28 [7] = assay: Ratio of perillyl alcohol IC50 to compound IC50 for human SK-MEL-28 cells; assay type: functional
Hs 683 [8] = assay: Ratio of perillyl alcohol IC50 to compound IC50 for human Hs683 cells; assay type: functional
Hs 683 [9] = assay: Selectivity index for NMRI mouse astrocytes over human Hs683 cells
Cavia porcellus = species: Cavia porcellus; assay: Inhibition of guinea pig brain Na+/K+-ATPase at 1 mM preincubated for 10 mins measured after 30 mins relative to control
PC-3 [10] = assay: Ratio of perillyl alcohol IC50 to compound IC50 for human PC3 cells; assay type: functional
[11] = Selectivity index for human U373 cells over NMRI mouse astrocytes; design: species or system U-373MG ATCC
Hs 683 [12] = assay: Cytostatic activity against human Hs683 cells at 40 uM after 48 to 72 hrs by videomicroscopic analysis relative to control; assay type: functional
Outline: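 Hs683 glioma cells, untreated or at 40 µM, filmed by computer-assisted phase-contrast videomicroscopy over 72 h, one image every 4 min (1080 images), in triplicate. Growth rate = cell count in last image / first image. GGR index = treated ratio / control ratio.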

[13] = Chemical stability of the compound in RPMI culture medium after 72 hrs by mass spectroscopic analysis; assay type: physicochemical
Outline: (§2)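 5 mM DMSO stock diluted 100-fold in water or RPMI and held at 37 °C for 72 h. Samples infused into ESI-QTOF MS (positive mode, scan 110–950 m/z) with FA 0.2%-MeOH 50:50 as solvent.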

MCF7 [14] = assay: Ratio of perillyl alcohol IC50 to compound IC50 for human MCF7 cells; assay type: functional
A549 [15] = assay: Ratio of perillyl alcohol IC50 to compound IC50 for human A549 cells; assay type: functional
[16] = Ratio of perillyl alcohol IC50 to compound IC50 for human U373 cells; assay type: functional, U-373MG ATCC
[17] = Growth inhibition of NMRI mouse astrocytes at 30 to 300 uM after 72 hrs by MTT assay; assay type: cell-based, Astrocyte; settings: read-out: GI
Outline: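 Mouse astrocyte primocultures were plated in uncoated T25 flasks for 72 h, medium was changed and cells grown to confluence. Tested at 0, 30, 60 and 300 µM by MTT colorimetric assay.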

[18] = Chemical stability of the compound in water after 72 hrs by mass spectroscopic analysis; assay type: physicochemical; settings: buffer; outline: as §2
[19] = Growth inhibition of NMRI mouse astrocytes after 72 hrs by MTT assay; assay type: cell-based; settings: Astrocyte

Row | Structure (SMILES) | IC50 [1] | IC50 (PC-3 [2]) | IC50 [3] | IC50 (MCF7 [4]) | IC50 (A549 [5]) | IC50 (SK-MEL-28 [6]) | Ratio IC50 (SK-MEL-28 [7]) | Ratio IC50 (Hs 683 [8]) | Selectivity Index (Hs 683 [9]) | inhibition (Cavia porcellus) | Ratio IC50 (PC-3 [10]) | Selectivity Index [11] | Activity (Hs 683 [12]) | Stability [13] | Ratio IC50 (MCF7 [14]) | Ratio IC50 (A549 [15]) | Ratio IC50 [16] | inhibition at 72 h, up to 300 µM [17] | Stability [18] | IC50 [19]
1 | O=C(c1ccccc1)c1sc(N2CCOCC2)nc1Cl | > 100 µM | > 100 µM | 92 µM | 70 µM | 78 µM | > 100 µM |  |  |  |  |  |  |  |  |  |  |  |  |  | 
2 | COC(=O)c1sc2nc(SC)sc2c1C | 79 µM | 90 µM | 92 µM | 69 µM | 78 µM | > 100 µM |  |  |  |  |  |  |  |  |  |  |  |  |  | 
3 | O=C(c1ccccc1)c1sc(N2CCOCC2)nc1Br | 93 µM | > 100 µM | > 100 µM | 51 µM | 84 µM | > 100 µM |  |  |  |  |  |  |  |  |  |  |  |  |  | 
4 | COC(=O)c1sc2nc(N3CCOCC3)sc2c1C | 92 µM | > 100 µM | > 100 µM | 78 µM | 96 µM | > 100 µM |  |  |  |  |  |  |  |  |  |  |  |  |  | 
5 | CCOC(=O)c1sc(N2CCCC2)nc1Cl | 54 µM | 78 µM | > 100 µM | 79 µM | 61 µM | 82 µM |  |  |  |  |  |  |  |  |  |  |  |  |  | 
6 | CSc1nc(Cl)c(C(=O)c2ccccc2)s1 | > 100 µM | > 100 µM | > 100 µM | 91 µM | > 100 µM | > 100 µM |  |  |  |  |  |  |  |  |  |  |  |  |  | 
7 | N#Cc1sc(N2CCCCC2)nc1Br | 84 µM | > 100 µM | > 100 µM | 77 µM | 93 µM | > 100 µM |  |  |  |  |  |  |  |  |  |  |  |  |  | 
8 | CSc1nc(Br)c(C(=O)c2ccccc2)s1 | > 100 µM | > 100 µM | 89 µM | 67 µM | 97 µM | > 100 µM |  |  |  |  |  |  |  |  |  |  |  |  |  | 
9 | O=C(c1ccccc1)c1sc(N2CCCCC2)nc1Cl | 36 µM | 69 µM | 96 µM | 56 µM | 41 µM | 91 µM | 10 | 10 | >5 | > 50% | 10 | >5 | 40% | Stable | 10 | 10 | 10 | < 50% | Stable | > 300 µM
